Experimental data from ChEMBL document CHEMBL1149770, “Synthesis and antimicrobial studies of novel dichlorofluorophenyl containing aminotriazolothiadiazines” (2008).
In brackets after ≈: the same amount, converted by molar mass.

Columns and labels:
[1] = tested on: Staphylococcus aureus; assay: Antibacterial activity against Staphylococcus aureus ATCC 25923 assessed as inhibition zone diameter after 24 hrs […]; assay type: functional
Outline: (§1)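 Disc diffusion on nutrient agar. Inoculum 1-2 × 10^7 c.f.u/ml (0.5 McFarland) spread over the plate surface. Sterile 6.25 mm filter-paper discs soaked in a known concentration of compound. Solvent and growth controls included. Plates incubated inverted 24 h at 37 °C, then inhibition zone diameter measured in mm. Ciprofloxacin reference.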

[2] = tested on: Aspergillus flavus; assay: Antifungal activity against Aspergillus flavus after 48 hrs […]; assay type: functional
[3] = tested on: Aspergillus fumigatus; assay: Antifungal activity against Aspergillus fumigatus after 48 hrs […]; assay type: functional
[4] = tested on: Pseudomonas aeruginosa; assay: Antibacterial activity against Pseudomonas aeruginosa ATCC 27853 assessed as inhibition zone diameter after 24 hrs […]; assay type: functional; outline: as §1
[5] = tested on: Klebsiella pneumoniae; assay: Antibacterial activity against Klebsiella pneumoniae assessed as inhibition zone diameter after 24 hrs […]; assay type: functional; outline: as §1
[6] = tested on: Talaromyces marneffei; assay: Antifungal activity against Penicillium marneffei assessed as inhibition zone diameter […] by agar dilution method; assay type: functional
Outline: (§2)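 Compounds in DMSO placed in punched wells on Sabouraud agar (peptone, glucose, agar, pH 5.7) lawned with saline spore suspension. Plates pre-dried 1 h at 37 °C. Controls in triplicate, incubation at 37 °C for 3-4 days, then inhibition zone diameter read in mm. Amphotericin B reference.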

[7] = tested on: Aspergillus fumigatus; assay: Antifungal activity against Aspergillus fumigatus assessed as inhibition zone diameter […] by agar dilution method; assay type: functional; outline: as §2
[8] = tested on: Trichophyton mentagrophytes; assay: Antifungal activity against Trichophyton mentagrophytes assessed as inhibition zone diameter […] by agar dilution method; assay type: functional; outline: as §2
[9] = tested on: Pseudomonas aeruginosa; assay: Antibacterial activity against Pseudomonas aeruginosa ATCC 27853 after 24 hrs by broth dilution technique; assay type: functional; details: ATCC 27853, 24 h
Outline: (§3)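 MIC by broth dilution in nutrient broth with logarithmic serial twofold dilutions of compound. Inoculum approx. 5×10^5 c.f.u actively dividing bacteria. Incubated 24 h at 37 °C, growth monitored visually and spectrophotometrically. MIC taken as the lowest concentration (highest dilution) arresting growth. Ciprofloxacin reference.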

[10] = tested on: Trichophyton mentagrophytes; assay: Antifungal activity against Trichophyton mentagrophytes after 48 hrs […]; assay type: functional
[11] = tested on: Streptococcus pyogenes; assay: Antibacterial activity against Streptococcus pyogenes assessed as inhibition zone diameter after 24 hrs by disc diffusion method
[12] = tested on: Candida albicans; assay: Antifungal activity against Candida albicans after 48 hrs […]; assay type: functional
[13] = tested on: Streptococcus pyogenes; assay: Antibacterial activity against Streptococcus pyogenes after 24 hrs by broth dilution technique; assay type: functional; outline: as §3
[14] = tested on: Aspergillus flavus; assay: Antifungal activity against Aspergillus flavus assessed as inhibition zone diameter […] by agar dilution method; assay type: functional; outline: as §2
[15] = tested on: Staphylococcus aureus; assay: Antibacterial activity against Staphylococcus aureus ATCC 25923 after 24 hrs by broth dilution technique; assay type: functional; details: ATCC 25923, 24 h; outline: as §3
[16] = tested on: Escherichia coli; assay: Antibacterial activity against Escherichia coli ATCC 25922 after 24 hrs by broth dilution technique; assay type: functional; details: ATCC 25922, 24 h; outline: as §3
[17] = tested on: Candida albicans; assay: Antifungal activity against Candida albicans assessed as inhibition zone diameter […] by agar dilution method; assay type: functional; outline: as §2
[18] = tested on: Talaromyces marneffei; assay: Antifungal activity against Penicillium marneffei after 48 hrs […]; assay type: functional
[19] = tested on: Klebsiella pneumoniae; assay: Antibacterial activity against Klebsiella pneumoniae after 24 hrs by broth dilution technique; assay type: functional; outline: as §3

| SMILES | inhibition zone (IZ) [1] | MIC [2] | MIC [3] | inhibition zone (IZ) [4] | inhibition zone (IZ) [5] | inhibition zone (IZ) [6] | inhibition zone (IZ) [7] | inhibition zone (IZ) [8] | MIC [9] | MIC [10] | inhibition zone (IZ) [11] | MIC [12] | MIC [13] | inhibition zone (IZ) [14] | MIC [15] | MIC [16] | inhibition zone (IZ) [17] | MIC [18] | MIC [19] |
| --- | --- | --- | --- | --- | --- | --- | --- | --- | --- | --- | --- | --- | --- | --- | --- | --- | --- | --- | --- |
| Nn1c(SCC(=O)Nc2c(Cl)cccc2Cl)nnc1-c1cc(F)c(Cl)cc1Cl | 18 mm | 6.25 µg/mL (≈ 13 µM) | 12.5 µg/mL (≈ 26 µM) | 23 mm | 21 mm | 13 mm | 15 mm | 10 mm | 12.5 µg/mL (≈ 26 µM) | 25 µg/mL (≈ 52 µM) | 19 mm | 12.5 µg/mL (≈ 26 µM) | 6.25 µg/mL (≈ 13 µM) | 17 mm | 6.25 µg/mL (≈ 13 µM) | 12.5 µg/mL (≈ 26 µM) | 12 mm | 12.5 µg/mL (≈ 26 µM) | 6.25 µg/mL (≈ 13 µM) |
| Cc1cccc(C)c1NC1=Nn2c(nnc2-c2cc(F)c(Cl)cc2Cl)SC1 | 23 mm | 6.25 µg/mL (≈ 14.8 µM) | 25 µg/mL (≈ 59.2 µM) | 15 mm | 12 mm | 12 mm | 10 mm | 19 mm | 6.25 µg/mL (≈ 14.8 µM) | 6.25 µg/mL (≈ 14.8 µM) | 21 mm | 12.5 µg/mL (≈ 29.6 µM) | 6.25 µg/mL (≈ 14.8 µM) | 24 mm | 6.25 µg/mL (≈ 14.8 µM) | 12.5 µg/mL (≈ 29.6 µM) | 15 mm | 12.5 µg/mL (≈ 29.6 µM) | 12.5 µg/mL (≈ 29.6 µM) |
| Nn1c(SCC(=O)Nc2ccc(Cl)cc2)nnc1-c1cc(F)c(Cl)cc1Cl | 17 mm | 25 µg/mL (≈ 56 µM) | 12.5 µg/mL (≈ 28 µM) | 18 mm | 12 mm | 17 mm | 15 mm | 8 mm | 12.5 µg/mL (≈ 28 µM) | 25 µg/mL (≈ 56 µM) | 10 mm | 12.5 µg/mL (≈ 28 µM) | 25 µg/mL (≈ 56 µM) | 10 mm | 12.5 µg/mL (≈ 28 µM) | 12.5 µg/mL (≈ 28 µM) | 12 mm | 12.5 µg/mL (≈ 28 µM) | 12.5 µg/mL (≈ 28 µM) |
| Nn1c(SCC(=O)Nc2cc(Cl)c(Cl)cc2Cl)nnc1-c1cc(F)c(Cl)cc1Cl | 22 mm | 6.25 µg/mL (≈ 12.1 µM) | 6.25 µg/mL (≈ 12.1 µM) | 30 mm | 21 mm | 23 mm | 21 mm | 19 mm | 6.25 µg/mL (≈ 12.1 µM) | 6.25 µg/mL (≈ 12.1 µM) | 25 mm | 6.25 µg/mL (≈ 12.1 µM) | 6.25 µg/mL (≈ 12.1 µM) | 25 mm | 6.25 µg/mL (≈ 12.1 µM) | 6.25 µg/mL (≈ 12.1 µM) | 20 mm | 6.25 µg/mL (≈ 12.1 µM) | 6.25 µg/mL (≈ 12.1 µM) |
| Cc1ccc(NC(=O)CSc2nnc(-c3cc(F)c(Cl)cc3Cl)n2N)cc1 | 25 mm | 6.25 µg/mL (≈ 14.7 µM) | 6.25 µg/mL (≈ 14.7 µM) | 31 mm | 20 mm | 23 mm | 20 mm | 18 mm | 6.25 µg/mL (≈ 14.7 µM) | 6.25 µg/mL (≈ 14.7 µM) | 22 mm | 6.25 µg/mL (≈ 14.7 µM) | 6.25 µg/mL (≈ 14.7 µM) | 22 mm | 6.25 µg/mL (≈ 14.7 µM) | 6.25 µg/mL (≈ 14.7 µM) | 18 mm | 6.25 µg/mL (≈ 14.7 µM) | 6.25 µg/mL (≈ 14.7 µM) |
| Cc1ccc(NC2=Nn3c(nnc3-c3cc(F)c(Cl)cc3Cl)SC2)cc1 | 21 mm | 6.25 µg/mL (≈ 15.3 µM) | 6.25 µg/mL (≈ 15.3 µM) | 29 mm | 21 mm | 23 mm | 20 mm | 17 mm | 6.25 µg/mL (≈ 15.3 µM) | 6.25 µg/mL (≈ 15.3 µM) | 23 mm | 6.25 µg/mL (≈ 15.3 µM) | 6.25 µg/mL (≈ 15.3 µM) | 19 mm | 6.25 µg/mL (≈ 15.3 µM) | 6.25 µg/mL (≈ 15.3 µM) | 18 mm | 6.25 µg/mL (≈ 15.3 µM) | 6.25 µg/mL (≈ 15.3 µM) |
| Fc1cc(-c2nnc3n2N=C(Nc2cc(Cl)c(Cl)cc2Cl)CS3)c(Cl)cc1Cl | 24 mm | 6.25 µg/mL (≈ 12.6 µM) | 6.25 µg/mL (≈ 12.6 µM) | 32 mm | 20 mm | 24 mm | 19 mm | 18 mm | 6.25 µg/mL (≈ 12.6 µM) | 6.25 µg/mL (≈ 12.6 µM) | 23 mm | 6.25 µg/mL (≈ 12.6 µM) | 6.25 µg/mL (≈ 12.6 µM) | 23 mm | 6.25 µg/mL (≈ 12.6 µM) | 6.25 µg/mL (≈ 12.6 µM) | 20 mm | 6.25 µg/mL (≈ 12.6 µM) | 6.25 µg/mL (≈ 12.6 µM) |
| Nn1c(SCC(=O)Nc2ccccc2C(F)(F)F)nnc1-c1cc(F)c(Cl)cc1Cl | 25 mm | 6.25 µg/mL (≈ 13 µM) | 6.25 µg/mL (≈ 13 µM) | 29 mm | 20 mm | 22 mm | 19 mm | 18 mm | 6.25 µg/mL (≈ 13 µM) | 6.25 µg/mL (≈ 13 µM) | 22 mm | 6.25 µg/mL (≈ 13 µM) | 6.25 µg/mL (≈ 13 µM) | 21 mm | 6.25 µg/mL (≈ 13 µM) | 6.25 µg/mL (≈ 13 µM) | 19 mm | 6.25 µg/mL (≈ 13 µM) | 6.25 µg/mL (≈ 13 µM) |
| Fc1cc(-c2nnc3n2N=C(Nc2ccccc2C(F)(F)F)CS3)c(Cl)cc1Cl | 22 mm | 6.25 µg/mL (≈ 13.5 µM) | 6.25 µg/mL (≈ 13.5 µM) | 30 mm | 21 mm | 21 mm | 21 mm | 17 mm | 6.25 µg/mL (≈ 13.5 µM) | 6.25 µg/mL (≈ 13.5 µM) | 23 mm | 6.25 µg/mL (≈ 13.5 µM) | 6.25 µg/mL (≈ 13.5 µM) | 21 mm | 6.25 µg/mL (≈ 13.5 µM) | 6.25 µg/mL (≈ 13.5 µM) | 18 mm | 6.25 µg/mL (≈ 13.5 µM) | 6.25 µg/mL (≈ 13.5 µM) |
| Nn1c(SCC(=O)Nc2ccc(F)c(Cl)c2)nnc1-c1cc(F)c(Cl)cc1Cl | 24 mm | 25 µg/mL (≈ 53.8 µM) | 12.5 µg/mL (≈ 26.9 µM) | 31 mm | 20 mm | 20 mm | 16 mm | 11 mm | 6.25 µg/mL (≈ 13.4 µM) | 12.5 µg/mL (≈ 26.9 µM) | 23 mm | 12.5 µg/mL (≈ 26.9 µM) | 6.25 µg/mL (≈ 13.4 µM) | 8 mm | 6.25 µg/mL (≈ 13.4 µM) | 6.25 µg/mL (≈ 13.4 µM) | 15 mm | 6.25 µg/mL (≈ 13.4 µM) | 6.25 µg/mL (≈ 13.4 µM) |
| Cc1ccc(NC(=O)CSc2nnc(-c3cc(F)c(Cl)cc3Cl)n2N)c(C)c1 | 17 mm | 25 µg/mL (≈ 56.8 µM) | 25 µg/mL (≈ 56.8 µM) | 30 mm | 10 mm | 9 mm | 8 mm | 12 mm | 6.25 µg/mL (≈ 14.2 µM) | 6.25 µg/mL (≈ 14.2 µM) | 18 mm | 12.5 µg/mL (≈ 28.4 µM) | 6.25 µg/mL (≈ 14.2 µM) | 10 mm | 6.25 µg/mL (≈ 14.2 µM) | 6.25 µg/mL (≈ 14.2 µM) | 14 mm | 25 µg/mL (≈ 56.8 µM) | 25 µg/mL (≈ 56.8 µM) |
| Fc1cc(-c2nnc3n2N=C(Nc2ccc(Cl)cc2)CS3)c(Cl)cc1Cl | 24 mm | 6.25 µg/mL (≈ 14.6 µM) | 6.25 µg/mL (≈ 14.6 µM) | 32 mm | 20 mm | 15 mm | 18 mm | 11 mm | 6.25 µg/mL (≈ 14.6 µM) | 12.5 µg/mL (≈ 29.2 µM) | 25 mm | 6.25 µg/mL (≈ 14.6 µM) | 6.25 µg/mL (≈ 14.6 µM) | 20 mm | 6.25 µg/mL (≈ 14.6 µM) | 6.25 µg/mL (≈ 14.6 µM) | 16 mm | 12.5 µg/mL (≈ 29.2 µM) | 6.25 µg/mL (≈ 14.6 µM) |
| Cc1cccc(NC(=O)CSc2nnc(-c3cc(F)c(Cl)cc3Cl)n2N)c1C | 20 mm | 12.5 µg/mL (≈ 28.4 µM) | 6.25 µg/mL (≈ 14.2 µM) | 20 mm | 17 mm | 15 mm | 20 mm | 16 mm | 12.5 µg/mL (≈ 28.4 µM) | 6.25 µg/mL (≈ 14.2 µM) | 24 mm | 6.25 µg/mL (≈ 14.2 µM) | 6.25 µg/mL (≈ 14.2 µM) | 15 mm | 6.25 µg/mL (≈ 14.2 µM) | 12.5 µg/mL (≈ 28.4 µM) | 18 mm | 12.5 µg/mL (≈ 28.4 µM) | 12.5 µg/mL (≈ 28.4 µM) |
